Where two headings read alike, the source gives them in different places.
Experiments:
[1] = Steady-state pharmacokinetics; assay type: in vivo; conditions: human, plasma, oral
In short: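 Crossover design in healthy males: 5 mg, 30 mg, or both test compounds orally once daily for 7 days, fasted, with 7-day washouts. A validated LC-MS/MS assay measured parent drugs and metabolites, and steady-state Tmax was taken directly from observed data. Analysis covered 34 completers.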

[2] = Safety and tolerability assessment; assay type: in vivo, human
In short: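 Healthy males in a randomized, open-label, six-sequence, three-period crossover took one test compound at 5 mg, another at 30 mg, or both together, orally once daily for 7 days with 150 mL water while fasted, with 7-day washouts. Investigators monitored vital signs, physical exam, clinical labs, 12-lead ECG and adverse events, coding events with MedDRA 19.0. Analysis covered 35 subjects dosed at least once.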

[3] = once-daily oral administration; cited from earlier work
CYP enzyme = conditions: in vivo; cited from earlier work
[4] = repeated once-daily administrations in healthy subjects, NCT00961025; cited from earlier work
CYP enzymes = conditions: in vitro studies; cited from earlier work
[5] = number of subjects who reported ADRs (the number of ADRs), N=35

| Compound | Tmax [1] [h] | Tmax ([1]; 30 mg) [h] | number of AEs reported ([2]; all adverse events after each treatment, 35 subjects) [AEs] | ADR: Amylase increased [2, 5] | Tmax [3] | CYP enzyme induction or inhibition (CYP enzyme) | terminal half-life (t1/2) [4] [h] | time to reach a maximum plasma concentration (Tmax) [4] [h] | Tmax ([1]; 5 mg) [h] | induction or inhibition of CYP enzymes (CYP enzymes) | ADR: Diarrhoea [2, 5] | ADR: Dyspepsia [2, 5] | ADR: Headache [2, 5] | ADR: Lip blister [2, 5] | ADR: Muscle twitching [2, 5] | ADR: Musculoskeletal stiffness [2, 5] | ADR: Oropharyngeal swelling [2, 5] | ADR: Vomiting [2, 5] |
| --- | --- | --- | --- | --- | --- | --- | --- | --- | --- | --- | --- | --- | --- | --- | --- | --- | --- | --- |
| CCc1ccc(CCOc2ccc(CC3SC(=O)NC3=O)cc2)nc1 (stereo not drawn) [Pioglitazone] | 3 | 2 | 3 | 1 (1) | about 2 hours | No clinically significant CYP enzyme induction or inhibition | – | – | – | – | – | – | – | – | – | – | – | – |
| CC(C)(C)OC[C@@H]1C(=O)NCCN1C(=O)C[C@H](N)Cc1cc(F)c(F)cc1F [Evogliptin] | – | – | – | – | – | – | 33 to 39 | 4 to 5 | 4.5 | does not induce or inhibit CYP enzymes | 1 (1) | 1 (1) | 1 (1) | 1 (1) | 1 (1) | 1 (1) | 1 (1) | 1 (1) |
